In ChEMBL document CHEMBL1799933, “Discovery of a selective allosteric M1 receptor modulator with suitable development properties based on a quinolizidinone carboxylic acid scaffold” (J Med Chem, 2011):
Active and inactive are the calls of the source. The calls are words filed in the database; no cut-off is given here.

Experiments:
[1] = biological target: T1, Muscarinic acetylcholine receptor M1 (Homo sapiens) (UniProt P11229); experiment: Agonist activity at human muscarinic M1 receptor expressed in CHONFAT cells assessed as enhancement of acetylcholine-induced calcium mobilization preincubated for 4 mins measured after 1 hr by FLIPR assay; assay type: functional, cell-based
T1 sequence (whole entry): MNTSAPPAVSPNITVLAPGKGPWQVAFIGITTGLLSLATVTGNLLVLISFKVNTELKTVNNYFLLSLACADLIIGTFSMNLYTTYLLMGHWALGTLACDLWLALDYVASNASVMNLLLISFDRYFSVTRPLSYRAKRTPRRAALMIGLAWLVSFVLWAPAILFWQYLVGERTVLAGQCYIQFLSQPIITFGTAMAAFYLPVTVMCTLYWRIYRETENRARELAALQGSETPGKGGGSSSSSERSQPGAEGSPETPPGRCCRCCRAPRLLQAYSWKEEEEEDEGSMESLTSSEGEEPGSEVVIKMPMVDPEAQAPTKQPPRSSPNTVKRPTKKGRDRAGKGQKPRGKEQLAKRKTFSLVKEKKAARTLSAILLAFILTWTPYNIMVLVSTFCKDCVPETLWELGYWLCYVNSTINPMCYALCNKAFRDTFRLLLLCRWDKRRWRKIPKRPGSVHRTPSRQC
Summary of the method: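 CHO-NFAT cells expressing the named muscarinic receptor (human M1–M4; rhesus, dog or rat M1 in CHO-K1) were plated at 25,000 cells/well and grown overnight at 37 °C, 6% CO2. Cells were loaded with 1 μM Fluo-4AM for 1 h, washed, and preincubated 4 min with serially diluted compound (final DMSO 0.67%). They were then stimulated 4 min with an EC20 of ACh, and Ca2+ flux was read by FLIPR384.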

[2] = Plasma protein binding in human serum by equilibrium dialysis method; assay type: ADME, cell-free; settings: read-out: PPB (converted)
Summary of the method: (§1)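 Protein binding measured by equilibrium dialysis against rat or human serum.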

[3] = Plasma protein binding in rat serum by equilibrium dialysis method; assay type: ADME, cell-free; settings: read-out: PPB (converted); summary of the method: as §1
[4] = test system: Plasma; experiment: Drug level in Sprague-Dawley rat plasma at 10 mg/kg, po; assay type: ADME, organism-based; parameters: dose 10 mg/kg, route oral; settings: in vivo
Summary of the method: (§2)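 Rats dosed orally at 10 mpk. Plasma, brain and CSF sampled at 2 h and concentrations determined by bioanalysis.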

[5] = Passive permeability of the compound at 5 uM; assay type: ADME; settings: not told
[6] = Lipophilicity, log P of the compound; assay type: physicochemical; settings: octanol/water
[7] = Ratio of drug level in cerebrospinal fluid to fraction unbound level in plasma of Sprague-Dawley rat at 10 mg/kg, po; assay type: ADME, organism-based; parameters: dose 10 mg/kg, route oral; settings: in vivo
[8] = test system: Cerebrospinal fluid; experiment: Drug level in Sprague-Dawley rat cerebrospinal fluid at 10 mg/kg, po; assay type: ADME, organism-based; parameters: dose 10 mg/kg, route oral; settings: in vivo, read-out: Drug uptake; summary of the method: as §2
[9] = test system: Mus musculus; experiment: Antiamnesic activity against scopolamine-induced dementia in ip dosed B6SJL mouse assessed as increase in freezing behavior at 33 uM plasma concentration; assay type: functional, organism-based
[10] = Ratio of drug level in brain to plasma of Sprague-Dawley rat at 10 mg/kg, po; assay type: ADME, organism-based; parameters: dose 10 mg/kg, route oral; settings: read-out: BPR; summary of the method: as §2
[11] = test system: Brain; experiment: Drug level Sprague-Dawley rat brain at 10 mg/kg, po; assay type: ADME, organism-based; parameters: dose 10 mg/kg, route oral; settings: in vivo, read-out: Drug uptake; summary of the method: as §2
[12] = Half life in rat at 3 mg/kg, po and 1 mg/kg, iv; assay type: ADME, organism-based; settings: in vivo
Summary of the method: (§3)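 Rats (n = 2) dosed orally at 3 mg/kg and IV at 1 mg/kg. Interanimal variability under 20% for all values.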

[13] = Clearance in dog at 3 mg/kg, po and 1 mg/kg, iv; assay type: ADME, organism-based, Canis lupus familiaris; settings: in vivo
Summary of the method: (§4)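 Dog PK, n = 2 animals. Given orally at 3 mg/kg and intravenously at 1 mg/kg. Interanimal variability under 20% for all values.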

[14] = Half life in dog at 3 mg/kg, po and 1 mg/kg, iv; assay type: ADME, organism-based, Canis lupus familiaris; settings: in vivo; summary of the method: as §4
[15] = Clearance in rat at 3 mg/kg, po and 1 mg/kg, iv; assay type: ADME, organism-based; settings: in vivo; summary of the method: as §3
[16] = Oral bioavailability in rat at 3 mg/kg; assay type: ADME, organism-based; settings: in vivo; summary of the method: as §3
[17] = Oral bioavailability in dog at 3 mg/kg; assay type: ADME, organism-based, Canis lupus familiaris; settings: in vivo; summary of the method: as §4
[18] = test system: Canis familiaris; experiment: Metabolic stability in po dosed portal vein cannulated dog assessed as level of presystemic G1 glucuronidation by scintillation counting; assay type: ADME, organism-based, Canis lupus familiaris; settings: in vivo
[19] = test system: Mus musculus; experiment: Antiamnesic activity against scopolamine-induced dementia in ip dosed B6SJL mouse assessed as increase in freezing behavior at 7.4 uM plasma concentration; assay type: functional, organism-based
[20] = Fraction unbound in rat plasma; assay type: ADME, cell-free
[21] = Fraction unbound in human plasma; assay type: ADME, cell-free

Row | Compound | IP [1] [nM] | fraction unbound [2] | fraction unbound [3] | also measured
1 | Cc1ccc(C2(C#N)CCN(Cc3cc(C(=O)O)c(=O)n4ccccc34)CC2)nc1 | 204 | 0.175 | 0.348 | –
2 | CCc1ccnc(C2(C#N)CCN(Cc3cc(C(=O)O)c(=O)n4ccccc34)CC2)c1 | 84 | 0.134 | 0.272 | –
3 | N#CC1(c2cccnc2)CCN(Cc2cc(C(=O)O)c(=O)n3ccccc23)CC1 | 363 | 0.361 | 0.509 | concentration [4]: 1720 nM; Papp at 5 µM [5]: 39 ×10⁻⁶ cm/s; logP [6]: -0.4; Ratio [7]: < 0.1; concentration [8]: 40 nM
4 | N#CC1(c2ccccc2F)CCN(Cc2cc(C(=O)O)c(=O)n3ccccc23)CC1 | 81 | 0.055 | 0.102 | –
5 | Cc1cccc(C2(C#N)CCN(Cc3cc(C(=O)O)c(=O)n4ccccc34)CC2)c1 | 88 | 0.048 | 0.059 | –
6 | COc1ccc(Cn2cc(C(=O)O)c(=O)c3ccccc32)cc1 | – | – | – | Activity [9]: Active
7 | N#CC1(c2cc(-c3ccccc3)ccn2)CCN(Cc2cc(C(=O)O)c(=O)n3ccccc23)CC1 | 659 | – | – | –
8 | N#CC1(c2cc(F)ccn2)CCN(Cc2cc(C(=O)O)c(=O)n3ccccc23)CC1 | 244 | – | – | –
9 | Cc1ccccc1C1(C#N)CCN(Cc2cc(C(=O)O)c(=O)n3ccccc23)CC1 | 68 | 0.038 | 0.051 | concentration [4]: 234 nM; Papp at 5 µM [5]: 24 ×10⁻⁶ cm/s; Kp [10]: 0.48; concentration [11]: 114 nM; Ratio [7]: 0.5; concentration [8]: 16 nM
10 | N#CC1(c2cccc(Cl)n2)CCN(Cc2cc(C(=O)O)c(=O)n3ccccc23)CC1 | 133 | 0.071 | 0.218 | –
11 | CSc1cccc(C2(C#N)CCN(Cc3cc(C(=O)O)c(=O)n4ccccc34)CC2)n1 | 100 | 0.012 | 0.057 | –
12 | Cc1ccnc(C2(C#N)CCN(Cc3cc(C(=O)O)c(=O)n4ccccc34)CC2)c1 | 44 | 0.235 | 0.467 | concentration [4]: 3070 nM; half-life [12]: 114 min; Papp at 5 µM [5]: 27 ×10⁻⁶ cm/s; clearance [13]: 10.1 mL/min/kg; half-life [14]: 234 min; Kp [10]: 0.07; concentration [11]: 233 nM; clearance [15]: 17.7 mL/min/kg; Ratio [7]: 0.25; concentration [8]: 180 nM; bioavailability [16]: 24%; bioavailability [17]: 47%
13 | [3H]OC(=O)c1cc(CN2CCC(C#N)(c3ccccn3)CC2)c2ccccn2c1=O | – | – | – | Stability [18]: 50%
14 | N#Cc1ccc(N2CCN(Cc3cc(C(=O)O)c(=O)n4ccccc34)CC2)cc1 | – | – | – | Activity [19]: Active
15 | COc1ccnc(C2(C#N)CCN(Cc3cc(C(=O)O)c(=O)n4ccccc34)CC2)c1 | 224 | 0.217 | 0.485 | –
16 | Cc1cccc(C2(C#N)CCN(Cc3cc(C(=O)O)c(=O)n4ccccc34)CC2)n1 | 148 | 0.158 | 0.249 | –
17 | N#CC1(c2cccc(F)c2)CCN(Cc2cc(C(=O)O)c(=O)n3ccccc23)CC1 | 562 | – | – | –
18 | Cc1cccnc1C1(C#N)CCN(Cc2cc(C(=O)O)c(=O)n3ccccc23)CC1 | 1940 | – | – | –
19 | N#CC1CCN(Cc2cc(C(=O)O)c(=O)n3ccccc23)CC1 | 7650 | – | – | –
20 | COc1ccccc1C1(C#N)CCN(Cc2cc(C(=O)O)c(=O)n3ccccc23)CC1 | 164 | – | – | –
21 | N#CC1(c2ccc(F)cc2)CCN(Cc2cc(C(=O)O)c(=O)n3ccccc23)CC1 | 194 | – | – | –
22 | N#CC1(c2cc(C(F)(F)F)ccn2)CCN(Cc2cc(C(=O)O)c(=O)n3ccccc23)CC1 | 2720 | – | – | –
23 | O=C(O)c1cc(CN2CCC(c3ccccc3)CC2)c2ccccn2c1=O | 1340 | – | – | –
24 | N#CC1(c2ccncc2)CCN(Cc2cc(C(=O)O)c(=O)n3ccccc23)CC1 | 938 | – | – | –
25 | N#CC1(c2ccccc2)CCN(Cc2cc(C(=O)O)c(=O)n3ccccc23)CC1 | 151 | 0.101 | 0.135 | concentration [4]: 321 nM; Papp at 5 µM [5]: 27 ×10⁻⁶ cm/s; Kp [10]: 0.39; fraction unbound [20]: 0.1; concentration [11]: 127 nM; Ratio [7]: 0.25; concentration [8]: 8 nM; fraction unbound [21]: 0.1
